Test results reported in BindingDB's records for doi:10.1021/jm0300274 (The University of Georgia, 2003).

Tested on: HIV-1 (antiviral activity in human PBM cells)
Test: Anti-HIV-1 activity determined in human peripheral blood mononuclear PBM cells, expressed as EC50
In short: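 PHA-stimulated (2-3 days) human PBM cells from healthy seronegative donors were infected with HIV-1 LAI for 1 h in bulk, then placed into 10-fold serial compound dilutions. Medium contained IL-2 and DEAE-dextran. After 5 days at 37 °C, supernatant virus was pelleted and RT activity measured. EC50 was taken from the concentration-response curve by the median effect method.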

SMILES	EC50 [µM]
Nc1ncnc2c1ncn2[C@H]1C=C(F)[C@H](CO)O1	> 100
Cc1cn([C@@H]2CC(F)(F)[C@H](CO)O2)c(=O)[nH]c1=O	> 100
Cc1cn([C@@H]2C=C(F)[C@H](CO)O2)c(=O)[nH]c1=O	> 100
Nc1ncnc2c1ncn2[C@H]1CC(F)(F)[C@H](CO)O1	> 100
O=c1ccn([C@H]2CC(F)(F)[C@H](CO)O2)c(=O)[nH]1	> 100
Cc1cn([C@H]2C=C(F)[C@H](CO)O2)c(=O)[nH]c1=O	> 100
Cc1cn([C@H]2CC(F)(F)[C@H](CO)O2)c(=O)[nH]c1=O	> 100
Nc1nc2c(ncn2[C@@H]2C=C(F)[C@H](CO)O2)c(=O)[nH]1	38.5
Nc1ccn([C@@H]2CC(F)(F)[C@H](CO)O2)c(=O)n1	11.5
O=c1[nH]cnc2c1ncn2[C@@H]1CC(F)(F)[C@H](CO)O1	> 100
Nc1ncnc2c1ncn2[C@@H]1C=C(F)[C@H](CO)O1	> 100
Nc1ccn([C@H]2CC(F)(F)[C@H](CO)O2)c(=O)n1	> 100
Nc1nc(=O)n([C@@H]2CC(F)(F)[C@H](CO)O2)cc1F	8.8
Nc1nc2c(ncn2[C@H]2CC(F)(F)[C@H](CO)O2)c(=O)[nH]1	> 100
Nc1nc(=O)n([C@H]2CC(F)(F)[C@H](CO)O2)cc1F	> 100
Nc1nc2c(ncn2[C@H]2C=C(F)[C@H](CO)O2)c(=O)[nH]1	> 100
Nc1nc2c(ncn2[C@@H]2CC(F)(F)[C@H](CO)O2)c(=O)[nH]1	> 100
O=c1[nH]cnc2c1ncn2[C@H]1C=C(F)[C@@H](CO)O1	> 100
O=c1[nH]cnc2c1ncn2[C@H]1CC(F)(F)[C@H](CO)O1	> 100
Nc1ncnc2c1ncn2[C@@H]1CC(F)(F)[C@H](CO)O1	> 100
O=c1ccn([C@@H]2CC(F)(F)[C@H](CO)O2)c(=O)[nH]1	> 100
